Results from ChEMBL document CHEMBL3593190, “Triterpenoids with Promoting Effects on the Differentiation of PC12 Cells from the Steamed Roots of Panax notoginseng” (J Nat Prod, 2015).
pEC50, pIC50: −log10 of the molar value.

Key:
[1] = system: A549; assay: Cytotoxicity against human A549 cells; format: functional, cell-based
[2] = system: MCF7; assay: Cytotoxicity against human MCF7 cells; format: functional, cell-based
[3] = Cytotoxicity against human […] cells; format: functional, cell-based
[4] = system: PC-12; assay: Neurotrophic activity in rat PC12 cells assessed as stimulation of NGF-induced neurite outgrowth at 10 uM after 72 hrs by phase-contrast microscopic analysis relative to control; format: functional
Summary of the method: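 PC12 cells kept in F12 with 12.5% horse serum and 2.5% FBS at 37 °C, 5% CO2, then seeded at 5 × 10^4 cells/mL on poly-L-lysine. After 24 h, medium switched to 10 μM compound (DMSO, final 0.05%) plus 5 ng/mL NGF; controls: no NGF, 5 ng/mL or 50 ng/mL NGF. After 72 h, phase-contrast scoring: neurite ≥ soma diameter; % neurite-bearing cells, ≥100 cells/view, 5 views/well.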

[5] = system: HL-60; assay: Cytotoxicity against human HL60 cells; format: functional, cell-based
[6] = system: SW480; assay: Cytotoxicity against human SW480 cells; format: functional, cell-based
[7] = system: Human alphaherpesvirus 1; assay: Antiviral activity against HSV1; format: functional, organism-based
[8] = system: Human alphaherpesvirus 2; assay: Antiviral activity against HSV2; format: functional, organism-based

Row | Structure (SMILES) | pIC50 [1] | pIC50 [2] | pIC50 [3] | Activity [4] [%] | pIC50 [5] | pIC50 [6] | pEC50 [7] | pEC50 [8]
1 | CC(C)=CCC[C@@](C)(O)[C@H]1CC[C@]2(C)[C@@H]1[C@H](O)C[C@@H]1[C@@]3(C)CC[C@H](O[C@@H]4O[C@H](CO)[C@@H](O)[C@H](O)[C@H]4O[C@@H]4O[C@H](CO)[C@@H](O)[C@H](O)[C@H]4O)C(C)(C)[C@@H]3CC[C@]12C | < 5.00 | < 5.00 | < 5.00 | 9.5 | < 5.00 | < 5.00 |  | 
2 | CC(C)(O)[C@@H](O)/C=C/[C@](C)(O)[C@H]1CC[C@]2(C)[C@@H]1[C@H](O)C[C@@H]1[C@@]3(C)CC[C@H](O[C@@H]4O[C@H](CO)[C@@H](O)[C@H](O)[C@H]4O[C@@H]4O[C@H](CO)[C@@H](O)[C@H](O)[C@H]4O)C(C)(C)[C@@H]3CC[C@]12C | < 5.00 | < 5.00 | < 5.00 | 8.2 | < 5.00 | < 5.00 |  | 
3 | CC(C)(O)[C@H](O)/C=C/[C@](C)(O)[C@H]1CC[C@]2(C)[C@@H]1[C@H](O)C[C@@H]1[C@@]3(C)CC[C@H](O[C@@H]4O[C@H](CO)[C@@H](O)[C@@H](O)[C@H]4O[C@@H]4O[C@H](CO)[C@@H](O)[C@H](O)[C@H]4O)C(C)(C)[C@@H]3CC[C@]12C | < 5.00 | < 5.00 | < 5.00 | 10.8 | < 5.00 | < 5.00 |  | 
4 | C/C(=C\[C@@H](O)[C@H](O)C(C)(C)O)[C@H]1CC[C@]2(C)[C@@H]1[C@H](O)C[C@@H]1[C@@]3(C)CC[C@H](O)C(C)(C)[C@@H]3[C@@H](O[C@@H]3O[C@H](CO)[C@@H](O)[C@H](O)[C@H]3O)C[C@]12C | < 5.00 | < 5.00 | < 5.00 | 9.9 | < 5.00 | < 5.00 |  | 
5 | C/C(=C/[C@H](O)[C@@H](O)C(C)(C)O)[C@H]1CC[C@]2(C)[C@@H]1[C@H](O)C[C@@H]1[C@@]3(C)CC[C@H](O)C(C)(C)[C@@H]3[C@@H](O[C@@H]3O[C@H](CO)[C@@H](O)[C@H](O)[C@H]3O)C[C@]12C | < 5.00 | < 5.00 | < 5.00 | 11.4 | < 5.00 | < 5.00 |  | 
6 | C/C(=C/[C@@H](O)[C@H](O)C(C)(C)O)[C@H]1CC[C@]2(C)[C@@H]1[C@H](O)C[C@@H]1[C@@]3(C)CC[C@H](O)C(C)(C)[C@@H]3[C@@H](O[C@@H]3O[C@H](CO)[C@@H](O)[C@H](O)[C@H]3O)C[C@]12C | < 5.00 | < 5.00 | < 5.00 | 10.9 | < 5.00 | < 5.00 |  | 
7 | CO[C@@H](/C=C(\C)[C@H]1CC[C@]2(C)[C@@H]1[C@H](O)C[C@@H]1[C@@]3(C)CC[C@H](O)C(C)(C)[C@@H]3[C@@H](O[C@@H]3O[C@H](CO)[C@@H](O)[C@H](O)[C@H]3O)C[C@]12C)[C@@H]1OC1(C)C | < 5.00 | < 5.00 | < 5.00 | 11.6 | < 5.00 | < 5.00 |  | 
8 | CO[C@@H](/C=C(\C)[C@H]1CC[C@]2(C)[C@@H]1[C@H](O)C[C@@H]1[C@@]3(C)CC[C@H](O[C@@H]4O[C@H](CO)[C@@H](O)[C@H](O)[C@H]4O[C@@H]4O[C@H](CO)[C@@H](O)[C@H](O)[C@H]4O)C(C)(C)[C@@H]3CC[C@]12C)[C@@H]1OC1(C)C | < 5.00 | < 5.00 | < 5.00 | 11.4 | < 5.00 | < 5.00 |  | 
9 | C/C(=C\C[C@H](O)C(C)(C)O)[C@H]1CC[C@]2(C)[C@@H]1[C@H](O)C[C@@H]1[C@@]3(C)CC[C@H](O)C(C)(C)[C@@H]3[C@@H](O[C@@H]3O[C@H](CO)[C@@H](O)[C@H](O)[C@H]3O)C[C@]12C | < 5.00 | < 5.00 | < 5.00 | 9.3 | < 5.00 | < 5.00 |  | 
10 | CC(C)=CCC[C@@](C)(O)[C@H]1CC[C@]2(C)[C@@H]1[C@H](O)C[C@@H]1[C@@]3(C)CC[C@H](O)C(C)(C)[C@@H]3[C@@H](O[C@@H]3O[C@H](CO)[C@@H](O)[C@H](O)[C@H]3O)C[C@]12C | < 5.00 | < 5.00 | < 5.00 | 8.5 | < 5.00 | < 5.00 |  | 
11 | C=C(CCC=C(C)C)[C@H]1CC[C@]2(C)[C@@H]1[C@H](O)C[C@@H]1[C@@]3(C)CC[C@H](O[C@@H]4O[C@H](CO)[C@@H](O)[C@H](O)[C@H]4O)C(C)(C)[C@@H]3CC[C@]12C | < 5.00 | < 5.00 | < 5.00 | 8.9 | < 5.00 | < 5.00 |  | 
12 | CC(=O)OC[C@H]1O[C@@H](O[C@H]2[C@H](O[C@H]3CC[C@]4(C)[C@H]5C[C@@H](O)[C@@H]6[C@@H]([C@@](C)(O)CCC=C(C)C)CC[C@@]6(C)[C@]5(C)CC[C@H]4C3(C)C)O[C@H](CO)[C@@H](O)[C@@H]2O)[C@H](O)[C@@H](O)[C@@H]1O | < 5.00 | < 5.00 | < 5.00 | 9.3 | < 5.00 | < 5.00 |  | 
13 | CC(=O)OC[C@H]1O[C@@H](O[C@H]2[C@H](O[C@H]3CC[C@]4(C)[C@H]5C[C@@H](O)[C@@H]6[C@@H]([C@](C)(O)CCC=C(C)C)CC[C@@]6(C)[C@]5(C)CC[C@H]4C3(C)C)O[C@H](CO)[C@@H](O)[C@@H]2O)[C@H](O)[C@@H](O)[C@@H]1O | < 5.00 | < 5.00 | < 5.00 | 13.4 | < 5.00 | < 5.00 |  | 
14 | CC(C)(O)CCC[C@@](C)(O)[C@H]1CC[C@]2(C)[C@@H]1[C@H](O)C[C@@H]1[C@@]3(C)CC[C@H](O)C(C)(C)[C@@H]3[C@@H](O[C@@H]3O[C@H](CO)[C@@H](O)[C@H](O)[C@H]3O)C[C@]12C | < 5.00 | < 5.00 | < 5.00 | 8.6 | < 5.00 | < 5.00 |  | 
15 | C=C(CCCC(C)(C)O)[C@H]1CC[C@]2(C)[C@@H]1[C@H](O)C[C@@H]1[C@@]3(C)CC[C@H](O)C(C)(C)[C@@H]3[C@@H](O[C@@H]3O[C@H](CO)[C@@H](O)[C@H](O)[C@H]3O)C[C@]12C | < 5.00 | < 5.00 | < 5.00 | 8.3 | < 5.00 | < 5.00 |  | 
16 | CC(C)=CCC[C@](C)(O)[C@H]1CC[C@]2(C)[C@@H]1[C@H](O)C[C@@H]1[C@@]3(C)CC[C@H](O[C@@H]4O[C@H](CO)[C@@H](O)[C@H](O)[C@H]4O[C@@H]4O[C@H](CO)[C@@H](O)[C@H](O)[C@H]4O[C@@H]4OC[C@@H](O)[C@H](O)[C@H]4O)C(C)(C)[C@@H]3CC[C@]12C |  |  |  |  |  |  | 4.78 | 4.71
